Results as given in ChEMBL document CHEMBL3611973, “Synthesis and biological evaluation of a novel betulinic acid derivative as an inducer of apoptosis in human colon carcinoma cells (HT-29)” (Eur J Med Chem, 2015).
The source made the active and inactive calls. The rule behind the calls is not given here.

What was measured:
U-937 = assay: Cytotoxic activity against human U937 cells assessed as cell growth inhibition after 48 hrs by MTT assay; format: functional, cell-based; conditions: U-937, 48 h
Method in brief: (§1)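 Log-phase cells (1.25-2.5×10^4/100 µl; RPMI 1640, HepG2 in high-glucose DMEM, 10% FBS) given compound in DMSO (final <0.1%), 0-50 µM, 48 h, 37 °C, 5% CO2. MTT 4 h, DMSO solubilization, OD 540 nm minus background; viability relative to untreated; IC50 by graphical extrapolation, ≥3 experiments in duplicate.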

HT-29 [1] = assay: Cytotoxic activity against human HT-29 cells assessed as cell growth inhibition after 48 hrs by MTT assay; format: functional, cell-based; conditions: HT-29, 48 h; method in brief: as §1
Jurkat = assay: Cytotoxic activity against human Jurkat cells assessed as cell growth inhibition after 48 hrs by MTT assay; format: functional, cell-based; method in brief: as §1
MCF7 = assay: Cytotoxic activity against human MCF7 cells assessed as cell growth inhibition after 48 hrs by MTT assay; format: functional, cell-based; conditions: MCF7, 48 h; method in brief: as §1
HepG2 = assay: Cytotoxic activity against human HepG2 cells assessed as cell growth inhibition after 48 hrs by MTT assay; format: functional, cell-based; conditions: HepG2, 48 h; method in brief: as §1
PBMC = assay: Cytotoxic activity against human PBMC cells assessed as cell growth inhibition after 48 hrs by MTT assay; format: cell-based; method in brief: as §1
HT-29 [2] = assay: Induction of apoptosis in human HT-29 cells assessed as early apoptotic cells using annexin V-FITC/propidium iodide staining at IC50 after 48 hrs by flow cytometry (reference value: 0.1%); format: functional
HT-29 [3] = assay: Induction of apoptosis in human HT-29 cells assessed as increase in caspase-9 activity at IC50 after 48 hrs by colorimetric assay; format: functional, cell-based
HT-29 [4] = assay: Induction of apoptosis in human HT-29 cells assessed as cleavage of PARP at IC50 after 24 to 48 hrs by Western blotting; format: functional, cell-based
HT-29 [5] = assay: Cytotoxicity against human HT-29 cells assessed as cell viability after 48 hrs by MTT assay in presence of NAC; format: functional, cell-based; conditions: HT-29, 48 h
Method in brief: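 HT-29 cells pre-incubated with 2.5 mM N-acetyl cysteine for 3 h, then exposed to compound and assayed for viability by MTT.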

HT-29 [6] = assay: Induction of apoptosis in human HT-29 cells assessed as increase in caspase-3 activity at IC50 after 48 hrs by colorimetric assay; format: functional, cell-based
HT-29 [7] = assay: Induction of apoptosis in human HT-29 cells assessed as early apoptotic cells using annexin V-FITC/propidium iodide staining at IC50 after 24 hrs by flow cytometry (reference value: 0.1%); format: functional
HT-29 [8] = assay: Induction of apoptosis in human HT-29 cells assessed as increase in caspase-8 activity at IC50 after 48 hrs by colorimetric assay; format: functional, cell-based
HT-29 [9] = assay: Induction of apoptosis in human HT-29 cells assessed as loss of mitochondrial membrane potential using JC-1 dye at IC50 after 48 hrs by flow cytometry (reference value: 1.75%); format: functional
HT-29 [10] = assay: Induction of apoptosis in human HT-29 cells assessed as apoptotic bodies using Hoechst 33258 dye at IC50 after 48 hrs by confocal microscopic analysis; format: functional, cell-based
Method in brief: (§2)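 HT-29 (2.5×10^5 cells/ml) treated 48 h at 37 °C, 5% CO2, washed, fixed in 4% paraformaldehyde (4 °C, 30 min), stained with Hoechst 33258 (5 µg/ml final, 37 °C, 30 min, dark), mounted in 50% glycerol on poly-L-lysine slides; confocal imaging at 100×.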

HT-29 [11] = assay: Induction of apoptosis in human HT-29 cells assessed as early apoptotic cells using annexin V-FITC/propidium iodide staining at IC50 after 12 hrs by flow cytometry (reference value: 0.1%); format: functional
HT-29 [12] = assay: Induction of apoptosis in human HT-29 cells assessed as ROS generation measured up to 15 mins by FACS analysis; format: functional, cell-based
Method in brief: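 HT-29 (2.5×10^5/ml) exposed 0-2 h, washed, loaded with CM-H2DCFDA (5 μM in PBS) 30 min at 37 °C in the dark. DCF read by flow cytometry (ex 488/em 530 nm) on FSC/SSC-gated viable cells; mean fluorescence intensity, three independent experiments.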

HT-29 [13] = assay: Induction of apoptosis in human HT-29 cells assessed as loss of mitochondrial membrane potential using JC-1 dye at IC50 after 24 hrs by flow cytometry (reference value: 1.75%); format: functional
HT-29 [14] = assay: Induction of apoptosis in human HT-29 cells assessed as membrane blebbing using Hoechst 33258 dye at IC50 after 48 hrs by confocal microscopic analysis; format: functional, cell-based; method in brief: as §2
HT-29 [15] = assay: Induction of apoptosis in human HT-29 cells assessed as late apoptotic cells using annexin V-FITC/propidium iodide staining at IC50 by flow cytometry; format: functional, cell-based; conditions: TDE = time-dependent effect
Calf thymus DNA [16] = assay: Binding affinity to calf thymus DNA up to 2 hrs by absorption spectroscopy analysis; format: nucleic-acid assay; conditions: Bos taurus
Method in brief: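 Compound stock in 60% ethanol/50 mM Tris-HCl/NaCl (pH 7.5), diluted in buffer, actual concentration set by molar extinction coefficient. CT-DNA held at 50 μg/ml (legend: 100 μg/mL) with varied compound, 37 °C, 2 h; UV-vis scanned 200-400 nm. θ from 260 nm absorbance; Kb as the reciprocal of ligand concentration at half-saturation of the isotherm.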

HT-29 [17] = assay: Induction of apoptosis in human HT-29 cells assessed as late apoptotic cells using annexin V-FITC/propidium iodide staining at IC50 after 24 hrs by flow cytometry (reference value: 0.0%); format: functional
HT-29 [18] = assay: Induction of apoptosis in human HT-29 cells assessed as fragmentation using Hoechst 33258 dye at IC50 after 48 hrs by confocal microscopic analysis; format: functional, cell-based; method in brief: as §2
HT-29 [19] = assay: Induction of apoptosis in human HT-29 cells assessed as late apoptotic cells using annexin V-FITC/propidium iodide staining at IC50 after 12 hrs by flow cytometry (reference value: 0.0%); format: functional
HT-29 [20] = assay: Induction of apoptosis in human HT-29 cells assessed as early apoptotic cells using annexin V-FITC/propidium iodide staining at IC50 by flow cytometry; format: functional, cell-based; conditions: TDE = time-dependent effect
HT-29 [21] = assay: Induction of apoptosis in human HT-29 cells assessed as late apoptotic cells using annexin V-FITC/propidium iodide staining at IC50 after 48 hrs by flow cytometry (reference value: 0.0%); format: functional
Calf thymus DNA [22] = assay: Binding affinity to calf thymus DNA assessed as conformational change at 50 uM after 2 hrs by circular dichroism analysis; format: nucleic-acid assay; conditions: Bos taurus
Method in brief: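 CT-DNA (500 μg/mL) incubated alone or with 50 μM compound for 2 h at 37 °C in 50 mM Tris-HCl/NaCl buffer; CD spectra recorded for conformation, with the positive band at 275 nm and the negative band at 245 nm (B-form) monitored.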

HT-29 [23] = assay: Induction of apoptosis in human HT-29 cells assessed as loss of mitochondrial membrane potential using JC-1 dye at IC50 after 12 hrs by flow cytometry (reference value: 1.75%); format: functional
HT-29 [24] = assay: Induction of apoptosis in human HT-29 cells assessed as chromatin condensation using Hoechst 33258 dye at IC50 after 48 hrs by confocal microscopic analysis; format: functional, cell-based; method in brief: as §2
HT-29 [25] = assay: Induction of apoptosis in human HT-29 cells assessed as reduction in Bcl2/Bax ratio at IC50 after 12 to 48 hrs by Western blotting; format: functional, cell-based

`C=C(C)[C@@H]1CC[C@]2(C(=O)O)CC[C@]3(C)[C@H](CC[C@@H]4[C@@]5(C)CC[C@H](OC(=O)Cn6cc(-c7ccc(C(=O)OC)cc7)nn6)C(C)(C)[C@@H]5CC[C@]43C)[C@@H]12` was tested, and the IC50 (U-937) was over 50 µM, the IC50 (HT-29 [1]) was over 50 µM and the IC50 (Jurkat) was over 50 µM. For the same compound, the IC50 (MCF7) was over 50 µM and the IC50 (HepG2) was over 50 µM.
Compound `C=C(C)[C@@H]1CC[C@]2(C(=O)O)CC[C@]3(C)[C@H](CC[C@@H]4[C@@]5(C)CC[C@H](OC(=O)Cn6cc(-c7cnc(OC)nc7OC)nn6)C(C)(C)[C@@H]5CC[C@]43C)[C@@H]12` has an IC50 (U-937) of 41.9 µM, an IC50 (HT-29 [1]) of 39.8 µM and an IC50 (Jurkat) of over 50 µM. For the same compound, the IC50 (PBMC) was over 50 µM, the IC50 (MCF7) was 44.7 µM and the IC50 (HepG2) was over 50 µM.
`C=C(C)[C@@H]1CC[C@]2(C(=O)O)CC[C@]3(C)[C@H](CC[C@@H]4[C@@]5(C)CC[C@H](OC(=O)Cn6cc(CO)nn6)C(C)(C)[C@@H]5CC[C@]43C)[C@@H]12` gave an IC50 (U-937) of over 50 µM, an Activity (HT-29 [2]) of 25.2% and an IC50 (HT-29 [1]) of 14.9 µM. The Activity (HT-29 [3]) was “Active”, the Activity (HT-29 [4]) was “Active” and the IC50 (HT-29 [5]) was 30.4 µM. The Activity (HT-29 [6]) was “Active”, the IC50 (Jurkat) was 41.4 µM and the Activity (HT-29 [7]) was 17.1%. The Activity (HT-29 [8]) was “inactive”, the Activity (HT-29 [9]) was 51.4% and the Activity (HT-29 [10]) was “Active”. For the same compound, the Activity (HT-29 [11]) was 14.1%, the Activity (HT-29 [12]) was “Active” and the Activity (HT-29 [13]) was 30.5%. For the same compound, the Activity (HT-29 [14]) was “Active”, the Activity (HT-29 [15]) was “tde” and the IC50 (PBMC) was over 50 µM. For the same compound, the K (Calf thymus DNA [16]) was 8.38 ×10⁴ /M, the IC50 (MCF7) was over 50 µM and the Activity (HT-29 [17]) was 3.2%. The IC50 (HepG2) was over 50 µM, the Activity (HT-29 [18]) was “Active” and the Activity (HT-29 [19]) was 2%. The Activity (HT-29 [20]) was “tde”, the Activity (HT-29 [21]) was 4.6% and the Activity (Calf thymus DNA [22]) was “inactive”. For the same compound, the Activity (HT-29 [23]) was 16.5%, the Activity (HT-29 [24]) was “Active” and the Activity (HT-29 [25]) was “Active”.
Work on `C=C(C)[C@@H]1CC[C@]2(C(=O)O)CC[C@]3(C)[C@H](CC[C@@H]4[C@@]5(C)CC[C@H](OC(=O)Cn6cc(-c7ccc([N+](=O)[O-])cc7)nn6)C(C)(C)[C@@H]5CC[C@]43C)[C@@H]12` yielded an IC50 (U-937) of over 50 µM, an IC50 (HT-29 [1]) of over 50 µM and an IC50 (Jurkat) of 44.8 µM. The IC50 (PBMC) was over 50 µM, the IC50 (MCF7) was 45.7 µM and the IC50 (HepG2) was 42.7 µM.
`C=C(C)[C@@H]1CC[C@]2(C(=O)O)CC[C@]3(C)[C@H](CC[C@@H]4[C@@]5(C)CC[C@H](OC(=O)Cn6cc(CO[C@@H]7[C@H]8OC(C)(C)O[C@H]8O[C@@H]7[C@H](O)CO)nn6)C(C)(C)[C@@H]5CC[C@]43C)[C@@H]12` gave an IC50 (U-937) of over 50 µM, an IC50 (HT-29 [1]) of over 50 µM and an IC50 (Jurkat) of over 50 µM. For the same compound, the IC50 (MCF7) was over 50 µM and the IC50 (HepG2) was over 50 µM.
`C=C(C)[C@@H]1CC[C@]2(C(=O)O)CC[C@]3(C)[C@H](CC[C@@H]4[C@@]5(C)CC[C@H](OC(=O)Cn6cc(-c7ccc(C(=O)OCC)cc7)nn6)C(C)(C)[C@@H]5CC[C@]43C)[C@@H]12` was tested, and the IC50 (U-937) was 40.1 µM, the IC50 (HT-29 [1]) was over 50 µM and the IC50 (Jurkat) was over 50 µM. For the same compound, the IC50 (MCF7) was over 50 µM and the IC50 (HepG2) was over 50 µM.
